M4 PAM = CHRM4 positive allosteric modulation | CHO-K1 hM4/Gqi5, Fluo-8 calcium fluorescence, ACh EC20; 0% = ACh EC20, 100% = maximal ACh | activation, % at 3 µM | actives 0.4% (n = 360,000) | AID 624126 | P08173;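 active = activation above its plate's cutoff, the mean activation of sample wells plus 3 SD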
Target sequence (P08173 whole entry, looked up): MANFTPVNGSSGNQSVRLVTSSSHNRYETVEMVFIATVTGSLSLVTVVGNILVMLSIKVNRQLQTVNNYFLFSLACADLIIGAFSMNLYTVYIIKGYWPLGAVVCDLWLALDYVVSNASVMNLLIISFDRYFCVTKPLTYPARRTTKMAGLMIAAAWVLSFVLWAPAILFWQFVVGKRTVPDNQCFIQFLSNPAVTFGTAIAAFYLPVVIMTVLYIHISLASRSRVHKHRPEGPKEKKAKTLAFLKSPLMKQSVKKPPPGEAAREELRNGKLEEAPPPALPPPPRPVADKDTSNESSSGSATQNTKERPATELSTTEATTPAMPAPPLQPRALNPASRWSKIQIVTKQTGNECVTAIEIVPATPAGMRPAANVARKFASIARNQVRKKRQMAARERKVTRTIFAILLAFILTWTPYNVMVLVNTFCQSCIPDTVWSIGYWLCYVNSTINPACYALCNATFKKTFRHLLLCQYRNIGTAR
CHRM5 antagonist = blocks acetylcholine activation of human M5 receptor; P08912; CHO-hM5 cells, Fluo-8 calcium fluorescence, ACh EC80; inhibition, % at 3 µM; actives 0.59% (n = 360,000);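 active = inhibition above a per-plate cutoff, the mean of that plate's test compounds plus 3 SD, cut at about 27% in these data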;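 note: 0% = acetylcholine EC80 with DMSO and 100% = DMSO without agonist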
CHRM4 agonist = agonists of human muscarinic M4 receptor (CHRM4); AID 624127; CHO-K1 hM4/Gqi5, Fluo-8 calcium fluorescence; vehicle 0%, full acetylcholine response 100%; activation, % at 3 µM; actives 0.14% (n = 360,000); P08173;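 active = activation above the run mean over all test wells plus 3 SD, cut at about 32% in these data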;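 note: peak over basal fluorescence ratio per well then scaled between controls; 0% = DMSO wells and 100% = acetylcholine at EC100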
M5 ag = agonists of human muscarinic M5 receptor (CHRM5) | actives 0.19% (n = 360,000) | activation, % at 3 µM | AID 624037 | CHO-K1 hM5 cells, Fluo-8 calcium fluorescence; 0% DMSO wells, 100% maximal acetylcholine response | P08912;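 active = activation above the run's mean over test compounds plus 3 SD, cut at about 23% in these data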;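 note: signal is peak over basal fluorescence ratio across the kinetic read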
CHRM5 PAM = potentiates acetylcholine response at human M5 receptor | P08912 | CHO-K1 hM5, Fluo-8 calcium, ACh EC20 PAM; 0% = ACh EC20, 100% = ACh EC100 | activation, % at 3 µM | actives 0.3% (n = 360,000) | AID 624038;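 active = activation above the run cutoff, the mean activation of all test compounds plus 3 SD, cut at about 18% in these data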
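Assay system – human M5 receptor in CHO-K1 cells · Read-out – % activation, ACh-normalized · Technique – Fluo-8 calcium fluorescence · Dosing – single-point, 3 µM nominal · Incubation – Fluo-8 loading 80 min at 37 °C plus 30 min room temperature · Repeats – singlicate, one well per test compound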
M4 antag = blocks acetylcholine activation of human M4 receptor; CHO-hM4 cells, ACh EC80, Fluo-8 calcium fluorescence; inhibition, % at 3 µM; actives 0.73% (n = 360,000); P08173; AID 624125;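 active = inhibition above its plate's cutoff, the mean inhibition of sample wells plus 3 SD, cut at about 27% in these data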;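 note: 0% = acetylcholine EC80 with DMSO and 100% = DMSO without agonist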
Numbers without * were called inactive; ! = repeats disagree. Shown are actives, neighbours in structure and some others; about 1.8% of the full set was active somewhere.

What do the screens show for `O=C1NC[C@H](CC2CCCCC2)N(CCC23CC4CC(CC(C4)C2)C3)C1=O`?
M4 PAM: 10; CHRM5 antagonist: -4; CHRM4 agonist: 1; M5 ag: 4; CHRM5 PAM: 4; M4 antag: -4

Results for CC(C)CNC(=O)c1ccc(C2SCC(=O)N2Cc2ccccc2)cc1 (configuration not stated) ?
M4 PAM: -25; CHRM5 antagonist: -3; CHRM4 agonist: 1; M5 ag: -11; CHRM5 PAM: -20; M4 antag: 47*

How did CC(=O)CCc1ccc(OCCCCN2CCC(Cc3ccccc3)CC2)cc1 do in these assays?
M4 PAM: -27; CHRM5 antagonist: 25; CHRM4 agonist: 4; M5 ag: -15; CHRM5 PAM: -30; M4 antag: 75*

Results for Cc1ccc(-n2ncc3c(=O)n(-c4cccc(C)c4)c(=O)[nH]c32)cc1 ?
M4 PAM: 6; CHRM5 antagonist: 3; CHRM4 agonist: 0; M5 ag: -2; CHRM5 PAM: -2; M4 antag: -10

What do the screens show for `COc1ccc(-c2csc(Nc3ccc(Oc4ccccc4)cc3)n2)cc1`?
M4 PAM: -6; CHRM5 antagonist: 10; CHRM4 agonist: 0; M5 ag: 0; CHRM5 PAM: -2; M4 antag: 0

How did CCc1nc2c(OCc3ccc4c(c3)OCO4)cccn2c1N(C=O)Cc1ccc(OC)cc1 do in these assays?
M4 PAM: -2; CHRM5 antagonist: 7; CHRM4 agonist: 3; M5 ag: -2; CHRM5 PAM: -4; M4 antag: -4

How did Cc1cc(C(=O)COC(=O)c2cc(Cl)ccc2N)c(C)n1Cc1ccco1 do in these assays?
M4 PAM: 19*; CHRM5 antagonist: 10; CHRM4 agonist: 1; M5 ag: 2; CHRM5 PAM: 0; M4 antag: 6

How did Cc1cn([C@@H](CCCCNC(=O)OC(C)(C)C)C(=O)NCCCCCCCCCCC(=O)N2CCN(C(=O)OC(C)(C)C)CC2)nn1 do in these assays?
M4 PAM: -16; CHRM5 antagonist: 19; CHRM4 agonist: 28; M5 ag: 0; CHRM5 PAM: -40; M4 antag: 40*

How did Cc1onc(-c2c(F)cccc2Cl)c1C(=O)NC1CC1 do in these assays?
M4 PAM: -3; CHRM5 antagonist: 6; CHRM4 agonist: 2; M5 ag: -1; CHRM5 PAM: 0; M4 antag: -2

Results for COc1cccc(C2SCC(=O)N2c2ccc(C)cc2)c1OC (configuration not stated) ?
M4 PAM: -39; CHRM5 antagonist: 22; CHRM4 agonist: -1; M5 ag: -7; CHRM5 PAM: -19; M4 antag: 65*

Results for COc1ccc(OC)c(CCNC(=O)c2ccc3c(c2)N(Cc2ccc(F)cc2)CCS3)c1 ?
M4 PAM: -4; CHRM5 antagonist: 17; CHRM4 agonist: 0; M5 ag: -5; CHRM5 PAM: -7; M4 antag: 8

What do the screens show for `CC(=O)c1ccc2c(c1)N(CCCN(C)C)c1ccccc1S2`?
M4 PAM: -17; CHRM5 antagonist: 70*; CHRM4 agonist: 2; M5 ag: -1; CHRM5 PAM: -18; M4 antag: 34*

What do the screens show for `COc1cccc(C(=O)c2ccccc2C(=O)O)c1`?
M4 PAM: 1; CHRM5 antagonist: -2; CHRM4 agonist: 1; M5 ag: 2; CHRM5 PAM: 4; M4 antag: 1

How did CC(Cc1ccccn1)NC(=O)c1ccc(OC2CCN(Cc3ccccn3)CC2)cc1 (configuration not stated) do in these assays?
M4 PAM: 18*; CHRM5 antagonist: -5; CHRM4 agonist: 2; M5 ag: -5; CHRM5 PAM: 4; M4 antag: 12

What do the screens show for `Cc1ccccc1N1CC(=O)N(c2ccccc2C)CC1=O`?
M4 PAM: 20*; CHRM5 antagonist: -8; CHRM4 agonist: 2; M5 ag: -2; CHRM5 PAM: -5; M4 antag: 9

How did COc1ccc(-c2c[n+](CC(=O)c3cccs3)c3n2CCC3)cc1 do in these assays?
M4 PAM: -2; CHRM5 antagonist: 13; CHRM4 agonist: 0; M5 ag: -6; CHRM5 PAM: 2; M4 antag: -4

Results for CCC(CC)C(=O)N(C)c1c(C)nc2c(OCCOc3ccc(F)cc3)cccn12 ?
M4 PAM: -3; CHRM5 antagonist: -2; CHRM4 agonist: 5; M5 ag: -1; CHRM5 PAM: -4; M4 antag: -12

How did Cc1ccc(S(=O)(=O)NC(=O)C2(C)CCN2C(=O)c2ccccc2CCc2ccccc2)nc1 (configuration not stated) do in these assays?
M4 PAM: -2; CHRM5 antagonist: -1; CHRM4 agonist: 0; M5 ag: 1; CHRM5 PAM: -1; M4 antag: -5

What do the screens show for `Cc1ccc(OCc2nc(-c3ccc(-n4cccc4)cc3)no2)cc1C`?
M4 PAM: 3; CHRM5 antagonist: 9; CHRM4 agonist: -1; M5 ag: 0; CHRM5 PAM: -2; M4 antag: -12

How did COc1ccccc1C(CNC(=O)c1cccc(S(=O)(=O)N2c3ccccc3CC2C)c1)N(C)C (configuration not stated) do in these assays?
M4 PAM: -16; CHRM5 antagonist: 78*; CHRM4 agonist: 3; M5 ag: -11; CHRM5 PAM: -47; M4 antag: 20

What do the screens show for `Nc1nc2ccccc2cc1C(=O)NCc1ccc(-c2ccccc2)cc1`?
M4 PAM: -4; CHRM5 antagonist: 31*; CHRM4 agonist: 17; M5 ag: 10; CHRM5 PAM: -17; M4 antag: 19

Results for CCN(c1ccc(C)cc1)S(=O)(=O)c1nnc(NC(=O)c2ccco2)s1 ?
M4 PAM: 20*; CHRM5 antagonist: -1; CHRM4 agonist: 3; M5 ag: -4; CHRM5 PAM: -5; M4 antag: -44

What do the screens show for `O=CNc1cc(-c2cccc(O)c2)cn2c(-c3ccc(F)cc3)cnc12`?
M4 PAM: 2; CHRM5 antagonist: 5; CHRM4 agonist: 6; M5 ag: -1; CHRM5 PAM: -7; M4 antag: -2

Screens from PubChem BioAssay.
